In brackets after ≈: the same amount, converted by molar mass. Activity calls are given as the source filed them. No cut-off for these calls is given here.
Assays:
[1] = test system: Mycolicibacterium smegmatis; assay: Antimycobacterial activity against Mycobacterium smegmatis str. MC2 155 ATCC 700084 assessed as inhibition of mycobacterial growth incubated for 24 hrs by MABA method; format: functional; settings: MC2 155 ATCC 700084, 24 h
[2] = Cytotoxic activity against human THP1 cells assessed as reduction in cell viability incubated for 48 hrs by […] based assay; set-up: species or system THP-1; settings: THP1 cells
Outline: (§1)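 RAW264.7 or THP-1 cells were grown in RPMI-1640 with 10% FBS and seeded at 10^5 cells/mL. Compound was two-fold serially diluted from a 50 mg/mL stock, with a solvent-control row. Plates were held 48 h at 37 °C in 5% CO2. Wells were washed twice with PBS, with centrifugation between washes for THP-1, then given fresh RPMI plus 0.01% […]. After overnight incubation, fluorescence was read at 560/590 nm and GIC50 derived.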

Mycolicibacterium aurum [3] = assay: Inhibition of multidrug resistance efflux pump in Mycobacterium aurum ATCC 23366 assessed as inhibition of ethidium bromide efflux by measuring relative fluorescence units for ethidium bromide accumulation at 1/4 times MIC incubated for 60 mins by fluorimetric assay
Outline: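 Whole-cell efflux assay: early-log cells (OD600 ~0.8) adjusted to OD600 0.4, washed into PBS; 4-6x10^7 bacteria/mL with 0.4% glucose, 0.5 mg/L ethidium bromide substrate and compound at 1/4x MIC. Fluorescence ex 544/em 590 nm at 37 °C every minute for 60 min; accumulation scored 0-4 by relative fluorescence bands. Verapamil positive, PBS negative control.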

[4] = Selectivity index, ratio of GIC50 for cytotoxicity against mouse RAW264.7 cells to MIC for Mycobacterium tuberculosis H37Rv ATTC 27294; format: toxicity, cell-based; settings: read-out: Selectivity Index
Outline: (§2)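 SI = GIC50 / H37Rv MIC (agar spot assay). GIC50 from cells in RPMI-1640 + 10% FBS, 37 °C, 5% CO2; 10^5 cells/mL added to two-fold compound dilutions from 50 mg/mL stock, solvent control row. 48 h exposure, washes (THP-1 centrifuged), fresh medium plus 0.01% […], overnight; fluorescence ex 560/em 590 nm.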

Mycolicibacterium aurum [5] = assay: Antimycobacterial activity against Mycobacterium aurum ATCC 23366 assessed as inhibition of mycobacterial growth incubated for 4 days; format: functional
Outline: (§3)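 HT-SPOTi agar dilution: two-fold serial dilutions of compound were mixed into Middlebrook 7H10 agar with 0.05% glycerol and 10% OADC, giving a final range of 500–0.5 µg/mL. Each well was spotted with 2x10^3 CFU of early-to-mid-log culture. Plates were incubated at 35 or 37 °C until spots appeared in control wells. Controls were DMSO-only and isoniazid. The MIC was read, in triplicate.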

[6] = test system: Mycobacterium tuberculosis; assay: Antimycobacterial activity against Mycobacterium tuberculosis H37Rv ATTC 27294 assessed as inhibition of mycobacterial growth incubated for 7 days; format: functional; settings: H37Rv ATTC 27294, 168 h
Outline: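 MIC by HT-SPOTi on Middlebrook 7H10 agar with 0.05% (v/v) glycerol and 10% (v/v) OADC in 96-well format. Compounds dissolved at 50 mg/mL (stock), two-fold serial dilutions, final 500-0.5 µg/mL. Each well spotted with 2 µL early-to-midlog culture (2x10^3 CFU), incubated at 37 °C until distinct spots in control wells. DMSO-only and isoniazid controls; triplicate.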

[7] = Selectivity index, ratio of GIC50 for cytotoxicity against human THP1 cells to MIC for Mycobacterium tuberculosis H37Rv ATTC 27294; format: toxicity, cell-based, THP-1; settings: read-out: Selectivity Index; outline: as §2
[8] = Cytotoxic activity against mouse RAW264.7 cells assessed as reduction in cell viability incubated for 48 hrs by […] based assay; outline: as §1
[9] = test system: Mycobacterium tuberculosis; assay: Antimycobacterial activity against Mycobacterium tuberculosis mc'2-7000x assessed as inhibition of mycobacterial growth; format: functional
Mycolicibacterium aurum [10] = assay: Antimycobacterial activity against Mycobacterium aurum ATCC 23366 assessed as inhibition of mycobacterial growth at 500 ug/ml incubated for 4 days; format: functional, organism-based; outline: as §3

Cc1cc(CNC2C3CC4CC(C3)CC2C4)c(C)n1-c1ccc(Cl)cc1 (stereo not given)
MIC [1]: 16 µg/mL (≈ 43.4 µM) | GI50 at 48 h [2]: 15 µg/mL (≈ 40.7 µM) | Activity (Mycolicibacterium aurum [3]): 1 RFU | selectivity ratio [4]: 10 | MIC (Mycolicibacterium aurum [5]; ATCC 23366, 96 h): 62 µg/mL (≈ 168 µM) | MIC [6]: 1.9 µg/mL (≈ 5.15 µM) | selectivity ratio [7]: 7.8 | GI50 at 48 h [8]: 19 µg/mL (≈ 51.5 µM) | MIC [9]: 1 µg/mL (≈ 2.71 µM)

Cc1cc(CN2CCN(c3ccccc3)CC2)c(C)n1-c1ccc(Cl)cc1
MIC [1]: 32 µg/mL (≈ 84.2 µM) | GI50 at 48 h [2]: 25 µg/mL (≈ 65.8 µM) | Activity (Mycolicibacterium aurum [3]): 1 RFU | selectivity ratio [4]: 4.2 | MIC (Mycolicibacterium aurum [5]; ATCC 23366, 96 h): 31 µg/mL (≈ 81.6 µM) | MIC [6]: 7.8 µg/mL (≈ 20.5 µM) | selectivity ratio [7]: 3.2 | GI50 at 48 h [8]: 33 µg/mL (≈ 86.9 µM) | MIC [9]: 32 µg/mL (≈ 84.2 µM)

Cc1c(CNC2CCCCC2)cc(-c2ccc(Cl)cc2)n1-c1ccc(Cl)cc1
MIC [1]: 4 µg/mL (≈ 9.68 µM) | GI50 at 48 h [2]: 3.9 µg/mL (≈ 9.43 µM) | Activity (Mycolicibacterium aurum [3]): 2 RFU | MIC (Mycolicibacterium aurum [5]; ATCC 23366, 96 h): 1 µg/mL (≈ 2.42 µM) | selectivity ratio [7]: 0.5 | MIC [9]: 8 µg/mL (≈ 19.4 µM)

Cc1cc(CN2CCN(C3C[C@@H]4CC[C@H]3C4)CC2)c(C)n1-c1ccc(Cl)cc1 (mixture of isomers)
MIC [1]: 27 µg/mL | GI50 at 48 h [2]: 16 µg/mL | Activity (Mycolicibacterium aurum [3]): 1 RFU | selectivity ratio [4]: 2.9 | MIC (Mycolicibacterium aurum [5]; ATCC 23366, 96 h): 16 µg/mL | MIC [6]: 1.9 µg/mL | selectivity ratio [7]: 8.4 | GI50 at 48 h [8]: 5.6 µg/mL | MIC [9]: 2 µg/mL

Cc1cc(CNCc2ccccc2)c(C)n1-c1ccc(F)cc1
MIC [1]: 16 µg/mL (≈ 51.9 µM) | GI50 at 48 h [2]: 28 µg/mL (≈ 90.8 µM) | Activity (Mycolicibacterium aurum [3]): 1 RFU | selectivity ratio [4]: 5.6 | MIC (Mycolicibacterium aurum [5]; ATCC 23366, 96 h): 7.8 µg/mL (≈ 25.3 µM) | MIC [6]: 1 µg/mL (≈ 3.24 µM) | selectivity ratio [7]: 28 | GI50 at 48 h [8]: 5.6 µg/mL (≈ 18.2 µM) | MIC [9]: 4 µg/mL (≈ 13 µM)

Cc1cc(CNCCc2ccccc2)c(C)n1-c1ccc(Cl)cc1
MIC [1]: 32 µg/mL (≈ 94.4 µM) | GI50 at 48 h [2]: 7.3 µg/mL (≈ 21.5 µM) | Activity (Mycolicibacterium aurum [3]): 2 RFU | selectivity ratio [4]: 10 | MIC (Mycolicibacterium aurum [5]; ATCC 23366, 96 h): 16 µg/mL (≈ 47.2 µM) | MIC [6]: 1 µg/mL (≈ 2.95 µM) | selectivity ratio [7]: 7.3 | GI50 at 48 h [8]: 9.9 µg/mL (≈ 29.2 µM) | MIC [9]: 4 µg/mL (≈ 11.8 µM)

Cc1cc(CN2CCN(C34CC5CC(CC(C5)C3)C4)CC2)c(C)n1-c1ccc(Cl)cc1
MIC [1]: 8 µg/mL (≈ 18.3 µM) | GI50 at 48 h [2]: 16 µg/mL (≈ 36.5 µM) | Activity (Mycolicibacterium aurum [3]): 4 RFU | selectivity ratio [4]: 0.006 | MIC (Mycolicibacterium aurum [5]; ATCC 23366, 96 h): 16 µg/mL (≈ 36.5 µM) | MIC [6]: 16 µg/mL (≈ 36.5 µM) | selectivity ratio [7]: 1 | GI50 at 48 h [8]: 0.1 µg/mL (≈ 0.228 µM) | MIC [9]: 8 µg/mL (≈ 18.3 µM)

Cc1cc(/C=N\OCc2ccccc2)c(C)n1-c1ccc(Cl)cc1
MIC [1]: > 64 µg/mL | GI50 at 48 h [2]: 500 µg/mL (≈ 1480 µM) | Activity (Mycolicibacterium aurum [3]): 1 RFU | MIC (Mycolicibacterium aurum [5]): inactive | growth inhibition (GI) (Mycolicibacterium aurum [10]): inactive | MIC [6]: > 125 µg/mL | selectivity ratio [7]: < 4 | GI50 at 48 h [8]: 128 µg/mL (≈ 378 µM) | MIC [9]: > 64 µg/mL

Cc1c(CN2CCN(C)CC2)cc(-c2ccc(Cl)cc2)n1-c1ccc(Cl)cc1
MIC [1]: 25 µg/mL (≈ 60.3 µM) | GI50 at 48 h [2]: 3.23 µg/mL (≈ 7.8 µM) | Activity (Mycolicibacterium aurum [3]): 2 RFU | selectivity ratio [4]: 19 | MIC (Mycolicibacterium aurum [5]; ATCC 23366, 96 h): 16 µg/mL (≈ 38.6 µM) | MIC [6]: 1 µg/mL (≈ 2.41 µM) | selectivity ratio [7]: 3.23 | GI50 at 48 h [8]: 19 µg/mL (≈ 45.9 µM) | MIC [9]: 8 µg/mL (≈ 19.3 µM)

Cc1c(CN2CCN(c3ccccc3)CC2)c(CN2CCN(c3ccccc3)CC2)c(C)n1-c1ccc(Cl)cc1
MIC [1]: > 64 µg/mL | GI50 at 48 h [2]: 113 µg/mL (≈ 204 µM) | Activity (Mycolicibacterium aurum [3]): 2 RFU | selectivity ratio [4]: 16 | MIC (Mycolicibacterium aurum [5]; ATCC 23366, 96 h): 250 µg/mL (≈ 451 µM) | MIC [6]: 31 µg/mL (≈ 55.9 µM) | selectivity ratio [7]: 3.6 | GI50 at 48 h [8]: 500 µg/mL (≈ 902 µM) | MIC [9]: > 64 µg/mL

Cc1cc(CNCc2ccc(Cl)cc2)c(C)n1-c1ccc(Cl)cc1
MIC [1]: 4 µg/mL (≈ 11.1 µM) | GI50 at 48 h [2]: 18 µg/mL (≈ 50.1 µM) | Activity (Mycolicibacterium aurum [3]): 2 RFU | selectivity ratio [4]: 0.006 | MIC (Mycolicibacterium aurum [5]; ATCC 23366, 96 h): 1.9 µg/mL (≈ 5.29 µM) | MIC [6]: 16 µg/mL (≈ 44.5 µM) | selectivity ratio [7]: 1.1 | GI50 at 48 h [8]: 0.1 µg/mL (≈ 0.278 µM) | MIC [9]: 2 µg/mL (≈ 5.57 µM)

Cc1cc(CNCc2ccccc2)c(C)n1-c1ccc(Cl)cc1
MIC [1]: 4 µg/mL (≈ 12.3 µM) | GI50 at 48 h [2]: 7.2 µg/mL (≈ 22.2 µM) | Activity (Mycolicibacterium aurum [3]): 2 RFU | selectivity ratio [4]: 11 | MIC (Mycolicibacterium aurum [5]; ATCC 23366, 96 h): 1.9 µg/mL (≈ 5.85 µM) | MIC [6]: 0.5 µg/mL (≈ 1.54 µM) | selectivity ratio [7]: 14 | GI50 at 48 h [8]: 5.5 µg/mL (≈ 16.9 µM) | MIC [9]: 0.5 µg/mL (≈ 1.54 µM)

Source: ChEMBL document CHEMBL3797154, “Design and Synthesis of 1-((1,5-Bis(4-chlorophenyl)-2-methyl-1H-pyrrol-3-yl)methyl)-4-methylpiperazine (BM212) and N-Adamantan-2-yl-N'-((E)-3,7-dimethylocta-2,6-dienyl)ethane-1,2-diamine (SQ109) Pyrrole Hybrid Derivatives: Discovery of Potent Antitubercular Agents Effective against …” (J Med Chem, 2016)
